Measurements gathered from unrelated publications.
Compare with care: the assays were run in different laboratories.
Target: Serine/threonine-protein kinase Nek9 (NEK9, Homo sapiens, UniProt Q8TD19)
One construct used (Q8TD19 1-979): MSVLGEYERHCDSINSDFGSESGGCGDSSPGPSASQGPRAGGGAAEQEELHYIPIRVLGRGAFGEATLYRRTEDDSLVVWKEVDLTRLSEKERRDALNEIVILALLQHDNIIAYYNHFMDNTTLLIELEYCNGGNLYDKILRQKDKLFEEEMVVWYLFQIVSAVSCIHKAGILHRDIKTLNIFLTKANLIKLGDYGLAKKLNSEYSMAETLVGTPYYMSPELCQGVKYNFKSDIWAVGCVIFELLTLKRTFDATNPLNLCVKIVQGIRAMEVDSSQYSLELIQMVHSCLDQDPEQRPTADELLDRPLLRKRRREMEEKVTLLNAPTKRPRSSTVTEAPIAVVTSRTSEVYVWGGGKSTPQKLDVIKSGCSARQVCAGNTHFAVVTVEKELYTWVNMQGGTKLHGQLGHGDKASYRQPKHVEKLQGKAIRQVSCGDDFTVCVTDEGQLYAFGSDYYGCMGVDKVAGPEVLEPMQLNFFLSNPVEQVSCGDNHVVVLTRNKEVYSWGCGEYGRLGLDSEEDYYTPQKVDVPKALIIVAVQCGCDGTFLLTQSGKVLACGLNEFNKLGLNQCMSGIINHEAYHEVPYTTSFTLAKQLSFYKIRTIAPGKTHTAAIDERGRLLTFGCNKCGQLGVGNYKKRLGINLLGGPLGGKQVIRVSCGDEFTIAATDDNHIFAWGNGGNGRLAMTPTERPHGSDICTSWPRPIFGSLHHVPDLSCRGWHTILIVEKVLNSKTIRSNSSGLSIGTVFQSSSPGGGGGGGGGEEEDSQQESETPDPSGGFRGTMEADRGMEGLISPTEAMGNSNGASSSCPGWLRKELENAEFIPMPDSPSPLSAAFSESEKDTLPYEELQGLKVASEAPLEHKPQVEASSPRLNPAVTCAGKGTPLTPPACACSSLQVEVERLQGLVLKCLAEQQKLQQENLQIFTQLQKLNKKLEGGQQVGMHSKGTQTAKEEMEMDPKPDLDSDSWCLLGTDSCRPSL

Structure (SMILES)	effect on	action	method	concentration	measurement	result
O=C1Nc2ccc(Cl)cc2C1=Cc1cc(Cl)c(O)c(Cl)c1	cell-free assay			0.5 µM	remaining signal	103%
CC(C)(C)c1nc(-c2cccc(NS(=O)(=O)c3c(F)cccc3F)c2F)c(-c2ccnc(N)n2)s1	enzyme activity	inhibitor	radiometric	1 µM	remaining activity	106%
Nc1ncnc2occ(-c3ccc(NC(=O)Nc4cc(C(F)(F)F)ccc4F)cc3)c12	cell-free assay	inhibitor		20 µM	remaining signal	1.6%
O=C1NC(=O)c2cc(Nc3ccc(F)cc3)c(Nc3ccc(F)cc3)cc21	cell-free assay			0.5 µM	remaining signal	107%
O=C(NS(=O)(=O)c1ccc(NCC2CCOCC2)c([N+](=O)[O-])c1)c1ccc(N2CCN(Cc3ccc(C(F)(F)F)cc3-c3ccc(Cl)cc3)CC2)cc1Oc1cnc2[nH]ccc2c1	cell-free assay		competition with immobilised ligand	1 µM	remaining binding	100%
COc1cc2ncnc(Nc3ccc(Oc4ccccc4)c(C)c3C)c2cc1OC	enzyme activity	inhibitor		1 µM	inhibition	5%
Cc1ccc(NC(=O)c2ccc(C)c(C(F)(F)F)c2)cc1C#Cc1nn(C2CCC(O)CC2)c2ncnc(N)c12 (stereo not drawn)	cell-free assay			10 µM	remaining signal	59%
Cc1ccc(C(=O)Nc2ccc(CN3CCN(C)CC3)c(C(F)(F)F)c2)cc1C#Cc1cnc2cccnn12	enzyme activity	inhibitor		23.5 nM	remaining activity	100%
CS(=O)(=O)CCNCc1ccc(-c2ccc3ncnc(Nc4ccc(OCc5cccc(F)c5)c(Cl)c4)c3c2)o1	cell-free assay			0.5 µM	remaining signal	100%
O=C(Nc1cnn(-c2csc(C(=O)NC3COC3)c2)c1)Nc1c(F)cccc1Cl	enzyme activity	inhibitor		5 µM	remaining activity	88.4%
CNCc1ccccc1-c1csc([C@H](C)Nc2nc(C)nc3cc(OC)c(OC)cc23)c1	cell-free assay		competition with immobilised ligand	1 µM	remaining binding	100%
Cc1cnc(NC2CCOCC2)nc1-n1cnc(C(=O)NC(CN)c2cc(F)cc(Cl)c2)c1 (stereo not drawn)	enzyme activity	inhibitor	radiometric	1 µM	remaining activity	101%
O=C(NCc1ncc(C(F)(F)F)cc1Cl)c1ccc2c(c1)C1(CCS(=O)(=O)CC1)[C@H](C1CC1)N2S(=O)(=O)c1ccc(F)cc1	cell-free assay		competition with immobilised ligand	1 µM	remaining binding	100%
CN1CC(Oc2cnc(C#N)cc2-c2ccn3nc(NC(=O)C4CC4)cc3c2)C1	enzyme activity	inhibitor		1 µM	inhibition	-3%
CCCOc1ccc([C@@H]2[C@@H](C(=O)O)[C@H](c3ccc4c(c3)OCO4)CN2CC(=O)Nc2c(CC)cccc2CC)cc1	cell-free assay		competition with immobilised ligand	1 µM	remaining binding	100%
N#CCCc1ccc2c(c1)-c1[nH]c3ccc([N+](=O)[O-])cc3c1CC(=O)N2	cell-free assay			0.5 µM	remaining signal	103%
CC(C)(O)[C@H]1CC[C@H](Nc2ccc3ncc(-c4cccc(C(F)(F)F)c4)n3n2)CC1	enzyme activity	inhibitor		1 µM	remaining activity	79.5%
C[C@H](NC(=O)c1cnc2n1[C@](C)(Cc1ccc(C#N)cc1)C(=O)N2c1cc(Cl)c(F)c(Cl)c1)C(=O)NC1(c2ccccn2)CC1	cell-free assay		competition with immobilised ligand	1 µM	remaining binding	100%
